The source made the active and inactive calls. The rule behind the calls is not given here.
Key:
[1] = tested on: 3T3-L1; assay: Induction of Atgl mRNA expression in mouse 3T3L1 cells at 2.5 and 5 uM incubated for 48 hrs by qPCR method; type: functional, cell-based
In short: (§1)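 Mature 3T3-L1 adipocytes (confluent cells induced 3 days with 0.5 mmol/L IBMX, 1.0 µmol/L DEX, 10 mg/L insulin, then insulin 2 days, used ~day 10) treated 0, 2.5 or 5 µM for 48 h. Total RNA extracted, qPCR, normalized to β-actin; DMSO 0.1% controls; mean ± SD, three independent experiments.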

[2] = tested on: 3T3-L1; assay: Suppression of lipogenesis associated gene expression in mouse 3T3L1 cells assessed as reduction in Srebp-1c mRNA expression incubated for 48 hrs by qPCR method; type: functional, cell-based; in short: as §1
[3] = tested on: 3T3-L1; assay: Suppression of lipogenesis associated gene expression in mouse 3T3L1 cells assessed as reduction in Scd1 mRNA expression at 2.5 and 5 uM incubated for 48 hrs by qPCR method; type: functional, cell-based; in short: as §1
[4] = tested on: 3T3-L1; assay: Suppression of lipogenesis associated gene expression in mouse 3T3L1 cells assessed as reduction in Acc mRNA expression at 2.5 and 5 uM incubated for 48 hrs by qPCR method; type: functional, cell-based; in short: as §1
[5] = tested on: 3T3-L1; assay: Inhibition of triglyceride content in mouse 3T3L1 cells at 5 uM incubated for 48 hrs by triglyceride GPO-POD assay; type: functional; conditions: 3T3-L1, 48 h
In short: (§2)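 Differentiated 3T3-L1 adipocytes treated 0, 2.5 or 5 µM for 48 h; lysates heated 70 °C for 10 min, centrifuged, supernatant mixed with GPO-POD working reagent 10 min at 37 °C, absorbance at 550 nm. TG normalized to BCA protein; 0.1% DMSO controls; mean ± SD of ≥3 experiments.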

[6] = tested on: 3T3-L1; assay: Inhibition of triglyceride content in mouse 3T3L1 cells at 2.5 uM incubated for 48 hrs by triglyceride GPO-POD assay; type: functional; conditions: 3T3-L1, 48 h; in short: as §2
[7] = tested on: 3T3-L1; assay: Inhibition of lipid accumulation in mouse 3T3L1 cells at 2.5 to 5 uM incubated for 48 hrs by Oil Red O staining based spectrophotometry; type: functional, cell-based
In short: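 Mature 3T3-L1 adipocytes (IBMX/DEX/insulin-differentiated, day 10) after 48 h treatment fixed in 10% buffered formalin 30 min, stained with diluted Oil Red O 1 h at room temperature, washed with 60% isopropanol, dye eluted with isopropanol, absorbance read at 510 nm; expressed as percent intracellular lipid.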

[8] = tested on: 3T3-L1; assay: Cytotoxicity against mouse 3T3L1 cells assessed as reduction in cell viability at <5 uM incubated for 48 hrs by CCK8 assay; type: cell-based; conditions: 3t3-l1, 48 h
In short: (§3)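 3T3-L1 preadipocytes (maintained in DMEM/10% calf serum, 37 °C, 5% CO2) seeded 5×10^3 cells/well in 96-well plates, grown 24 h, then exposed to 1.25–80 µM for 48 h; controls 0.1% DMSO. CCK8 added for 2 h at 37 °C, absorbance at 450 nm. IC50 by logit method; n = 6 plates, ≥3 experiments.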

[9] = tested on: 3T3-L1; assay: Effect on Hsl mRNA expression in mouse 3T3L1 cells at 2.5 and 5 uM incubated for 48 hrs by qPCR method; type: functional, cell-based; in short: as §1
[10] = tested on: 3T3-L1; assay: Induction of AMPK mRNA expression in mouse 3T3L1 cells at 5 uM incubated for 48 hrs by qPCR method; type: functional, cell-based; in short: as §1
[11] = tested on: 3T3-L1; assay: Suppression of lipogenesis associated gene expression in mouse 3T3L1 cells assessed as reduction in Fasn mRNA expression at 5 uM incubated for 48 hrs by qPCR method; type: functional, cell-based; in short: as §1
[12] = tested on: 3T3-L1; assay: Cytotoxicity against mouse 3T3L1 cells assessed as reduction in cell viability incubated for 48 hrs by CCK8 assay; type: cell-based; conditions: for IC50: Mus musculus, 3T3-L1, 48 h; for Activity: mouse, 3t3-l1, 48 h; in short: as §3
[13] = tested on: 3T3-L1; assay: Cytotoxicity against mouse 3T3L1 cells assessed as reduction in cell viability at >10 uM incubated for 48 hrs by CCK8 assay; type: cell-based; conditions: 3t3-l1, 48 h; in short: as §3
[14] = tested on: 3T3-L1; assay: Cytotoxicity against mouse 3T3L1 cells assessed as reduction in cell viability at 1.25 to 5 uM incubated for 48 hrs by CCK8 assay; type: cell-based; conditions: 3t3-l1, 48 h; in short: as §3
[15] = tested on: 3T3-L1; assay: Reduction in Hsl mRNA expression in mouse 3T3L1 cells at 2.5 uM incubated for 48 hrs by qPCR method; type: functional, cell-based; in short: as §1
[16] = tested on: 3T3-L1; assay: Cytotoxicity against mouse 3T3L1 cells assessed as reduction in cell viability at […] incubated for 48 hrs by CCK8 assay; type: cell-based; conditions: 3t3-l1, 48 h
[17] = tested on: 3T3-L1; assay: Cytotoxicity against mouse 3T3L1 cells assessed as reduction in cell viability at 20 uM incubated for 48 hrs by CCK8 assay; type: cell-based; conditions: 3t3-l1, 48 h; in short: as §3

Row | SMILES | Activity [1] | inhibition [2] | inhibition [3] | inhibition [4] | inhibition at 5 µM [5] [%] | inhibition at 2.5 µM [6] [%] | inhibition [7] | Activity [8] | Activity [9] | Activity [10] | inhibition [11] | IC50 [12] [µM] | Activity [12] | Activity [13] | Activity [14] | Activity [15] | Activity [16] | Activity [17] [%]
1 | COc1ccc2cc3[n+](cc2c1OCCCCCCOc1c(O)cc2oc(-c4ccccc4)cc(=O)c2c1O)CCc1cc2c(cc1-3)OCO2 | Active | Dose-dependent effect | Active | Active | 37.4 | 27.3 | Active | Non-Toxic | inactive | Active | Active | 9.42 | Dose-dependent effect | – | – | – | – | –
2 | O=c1cc(-c2ccccc2)oc2cc(O)c(O)c(O)c12 [BAICALEIN] | Active | Dose-dependent effect | Active | – | – | – | – | – | – | Active | Active | 29.8 | Dose-dependent effect | Toxic | Non-Toxic | Active | Non-Toxic | –
3 | COc1ccc2cc3[n+](cc2c1OC)CCc1cc2c(cc1-3)OCO2 [BERBERINE] | Active | Dose-dependent effect | Active | – | – | – | – | – | – | – | Active | 21.8 | Dose-dependent effect | – | – | Active | – | 45
